# How the values were obtained:
# Assay type in all cases: functional
# [1] = system: Corynebacterium urealyticum; test: Antibacterial activity against Corynebacterium urealyticum isolated from patient with diabetic foot infection after 48 hrs by broth microdilution method
# How it was run: (§1)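 Isolates were subcultured on Trypticase soy blood agar. Broth microdilution used cation-adjusted Mueller-Hinton broth with lysed horse blood, in-house trays of twofold drug dilutions stored at −70°C. Colonies from overnight growth gave a final inoculum of about 5 × 10^5 CFU/ml. Trays were read after 18 to 24 h at 37°C, up to 48 h for some strains.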
# [2] = system: Streptococcus dysgalactiae subsp. equisimilis; test: Antibacterial activity against Streptococcus dysgalactiae subsp. equisimilis isolated from patient with diabetic foot infection assessed as percent resistant isolates after 18 to 24 hrs by broth microdilution method
# How it was run: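 Streptococci subcultured on Trypticase soy blood agar and tested by broth microdilution in cation-adjusted Mueller-Hinton broth with lysed horse blood. In-house twofold dilution trays stored at −70°C. About 5 × 10^5 CFU/ml final inoculum from overnight colonies. Read after 18 to 24 h at 37°C.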
# Klebsiella aerogenes = test: Antibacterial activity against Enterobacter aerogenes isolated from patient with diabetic foot infection assessed as percent resistant isolates after 18 to 24 hrs by broth microdilution method
# How it was run: (§2)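 Aerobes subcultured on Trypticase soy blood agar, then broth microdilution in cation-adjusted Mueller-Hinton broth. Trays prepared in-house with twofold dilutions and stored at −70°C. Overnight colonies suspended to about 5 × 10^5 CFU/ml final. Read after 18 to 24 h at 37°C. QC strains included S. aureus ATCC 29213 and E. coli ATCC 25922.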
# [3] = system: Corynebacterium urealyticum; test: Antibacterial activity against Corynebacterium urealyticum isolated from patient with diabetic foot infection assessed as percent resistant isolates after 48 hrs by broth microdilution method
# How it was run: (§3)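 Isolates subcultured on Trypticase soy blood agar. Broth microdilution in cation-adjusted Mueller-Hinton broth with lysed horse blood, using in-house twofold dilution trays stored at −70°C. Inoculum from overnight colonies at about 5 × 10^5 CFU/ml final. Read after 18 to 24 h at 37°C, up to 48 h for some Corynebacterium strains.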
# [4] = system: Corynebacterium minutissimum; test: Antibacterial activity against Corynebacterium minutissimum isolated from patient with diabetic foot infection after 48 hrs by broth microdilution method; how it was run: as §1
# [5] = system: Corynebacterium minutissimum; test: Antibacterial activity against Corynebacterium minutissimum isolated from patient with diabetic foot infection assessed as percent resistant isolates after 48 hrs by broth microdilution method; how it was run: as §3
# [6] = system: Staphylococcus epidermidis; test: Antibacterial activity against Staphylococcus epidermidis isolated from patient with diabetic foot infection assessed as percent resistant isolates after 18 to 24 hrs by broth microdilution method; how it was run: as §2
# Corynebacterium jeikeium = test: Antibacterial activity against Corynebacterium jeikeium isolated from patient with diabetic foot infection after 48 hrs by broth microdilution method; how it was run: as §1
# Providencia rettgeri = test: Antibacterial activity against Proteus rettgeri isolated from patient with diabetic foot infection assessed as percent resistant isolates after 18 to 24 hrs by broth microdilution method; how it was run: as §2
# [7] = system: Staphylococcus lugdunensis; test: Antibacterial activity against Staphylococcus lugdunensis isolated from patient with diabetic foot infection assessed as percent resistant isolates after 18 to 24 hrs by broth microdilution method; how it was run: as §2
# Klebsiella pneumoniae [8] = test: Antibacterial activity against Klebsiella pneumoniae isolated from patient with diabetic foot infection assessed as percent resistant isolates after 18 to 24 hrs by broth microdilution method; how it was run: as §2
# Staphylococcus aureus [9] = test: Antibacterial activity against methicillin-resistant Staphylococcus aureus isolated from patient with diabetic foot infection assessed as percent resistant isolates after 18 to 24 hrs by broth microdilution method
# How it was run: (§4)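 Isolates grown on Trypticase soy blood agar, then tested by broth microdilution in unsupplemented cation-adjusted Mueller-Hinton broth. In-house trays held serial twofold drug dilutions and were stored at −70°C. Overnight colonies were suspended to a final inoculum near 5 × 10^5 CFU/ml, and trays read after 18–24 h at 37°C. QC strains: S. aureus ATCC 29213, E. coli ATCC 25922.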
# Escherichia coli [10] = test: Antibacterial activity against Escherichia coli isolated from patient with diabetic foot infection assessed as percent resistant isolates after 18 to 24 hrs by broth microdilution method; how it was run: as §2
# Escherichia coli [11] = test: Antibacterial activity against Escherichia coli isolated from patient with diabetic foot infection after 18 to 24 hrs by broth microdilution method
# How it was run: (§5)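 Isolates were subcultured on Trypticase soy blood agar and tested by broth microdilution in cation-adjusted Mueller-Hinton broth. In-house trays of twofold drug dilutions were stored at −70°C. Overnight colonies gave a final inoculum of about 5 × 10^5 CFU/ml. Plates were read after 18 to 24 h at 37°C.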
# Corynebacterium xerosis = test: Antibacterial activity against Corynebacterium xerosis isolated from patient with diabetic foot infection after 48 hrs by broth microdilution method; how it was run: as §1
# [12] = system: Corynebacterium aurimucosum; test: Antibacterial activity against Corynebacterium aurimucosum isolated from patient with diabetic foot infection assessed as percent resistant isolates after 48 hrs by broth microdilution method; how it was run: as §3
# Staphylococcus aureus [13] = test: Antibacterial activity against methicillin-sensitive Staphylococcus aureus isolated from patient with diabetic foot infection assessed as percent resistant isolates after 18 to 24 hrs by broth microdilution method; how it was run: as §4
# Streptococcus pyogenes [14] = test: Antibacterial activity against Streptococcus pyogenes isolated from patient with diabetic foot infection assessed as percent resistant isolates after 18 to 24 hrs by broth microdilution method
# How it was run: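 Isolates subcultured on Trypticase soy blood agar. MICs by broth microdilution in cation-adjusted Mueller-Hinton broth with lysed horse blood, in in-house trays of serial twofold drug dilutions stored at −70°C. Colonies from overnight growth were suspended to a final inoculum of about 5 × 10^5 CFU/ml. Read after 18–24 h at 37°C.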
# Staphylococcus aureus [15] = test: Antibacterial activity against methicillin-sensitive Staphylococcus aureus isolated from patient with diabetic foot infection after 18 to 24 hrs by broth microdilution method
# How it was run: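 Subcultured on Trypticase soy blood agar, then broth microdilution in cation-adjusted Mueller-Hinton broth. Trays were made in-house with serial twofold drug dilutions and stored at −70°C. Inoculum was colonies from overnight growth, final approximately 5 × 10^5 CFU/ml. MIC was read after 18 to 24 h at 37°C. QC strains: S. aureus ATCC 29213 and E. coli ATCC 25922.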
# Staphylococcus aureus [16] = test: Antibacterial activity against methicillin-resistant Staphylococcus aureus isolated from patient with diabetic foot infection after 18 to 24 hrs by broth microdilution method; how it was run: as §4
# Streptococcus pyogenes [17] = test: Antibacterial activity against Streptococcus pyogenes isolated from patient with diabetic foot infection after 18 to 24 hrs by broth microdilution method
# How it was run: (§6)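 Streptococcal isolates were subcultured on Trypticase soy blood agar. Broth microdilution used cation-adjusted Mueller-Hinton broth with lysed horse blood, in in-house trays of serial twofold drug dilutions stored at −70°C. Overnight colonies were suspended to a final inoculum of approximately 5 × 10^5 CFU/ml. MIC was read after 18 to 24 h incubation at 37°C.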
# Klebsiella pneumoniae [18] = test: Antibacterial activity against Klebsiella pneumoniae isolated from patient with diabetic foot infection after 18 to 24 hrs by broth microdilution method; how it was run: as §5
# [19] = system: Streptococcus dysgalactiae subsp. equisimilis; test: Antibacterial activity against Streptococcus dysgalactiae subsp. equisimilis isolated from patient with diabetic foot infection after 18 to 24 hrs by broth microdilution method; how it was run: as §6
# Pseudomonas aeruginosa = test: Antibacterial activity against Pseudomonas aeruginosa isolated from patient with diabetic foot infection assessed as percent resistant isolates after 18 to 24 hrs by broth microdilution method; how it was run: as §2
smiles,measurement,setting,value
C[C@@H](O)[C@H]1C(=O)N2C(C(=O)O)=C(SCCNC=N)C[C@H]12 [IMIPENEM ANHYDROUS],MIC50,[1],0.25 µg/mL
same,MIC90,[1],32 µg/mL
same,Activity,[2],0%
same,Activity,Klebsiella aerogenes,0%
same,Activity,[3],30%
same,MIC50,[4],0.25 µg/mL
same,MIC90,[4],32 µg/mL
same,Activity,[5],30%
same,Activity,[6],67%
same,MIC50,Corynebacterium jeikeium,0.25 µg/mL
same,MIC90,Corynebacterium jeikeium,32 µg/mL
same,Activity,Providencia rettgeri,0%
same,Activity,[7],0%
same,Activity,Klebsiella pneumoniae [8],0%
same,Activity,Staphylococcus aureus [9],100%
same,Activity,Escherichia coli [10],0%
same,MIC50,Escherichia coli [11],0.125 µg/mL
same,MIC90,Escherichia coli [11],0.25 µg/mL
same,MIC50,Corynebacterium xerosis,0.03 µg/mL
same,MIC90,Corynebacterium xerosis,0.125 µg/mL
same,Activity,[12],30%
same,Activity,Staphylococcus aureus [13],0%
same,Activity,Streptococcus pyogenes [14],0%
same,MIC50,Staphylococcus aureus [15],≤ 0.015 µg/mL
same,MIC90,Staphylococcus aureus [15],0.03 µg/mL
same,MIC50,Staphylococcus aureus [16],0.25 µg/mL
same,MIC90,Staphylococcus aureus [16],4 µg/mL
same,MIC50,Streptococcus pyogenes [17],≤ 0.015 µg/mL
same,MIC90,Streptococcus pyogenes [17],≤ 0.015 µg/mL
same,MIC50,Klebsiella pneumoniae [18],0.25 µg/mL
same,MIC90,Klebsiella pneumoniae [18],1 µg/mL
same,MIC50,[19],≤ 0.015 µg/mL
same,MIC90,[19],≤ 0.015 µg/mL
same,Activity,Pseudomonas aeruginosa,13%
